Data from ChEMBL document CHEMBL3853336, “Novel selective glucocorticoid receptor agonists (SEGRAs) with a covalent warhead for long-lasting inhibition” (Bioorg Med Chem Lett, 2016).

Tests used:
[1] = molecular target: T1, Glucocorticoid receptor (Homo sapiens) (UniProt P04150); assay: Displacement of [3H]-dexamethasone from human GR receptor at 1 uM relative to control
T1 sequence (whole entry): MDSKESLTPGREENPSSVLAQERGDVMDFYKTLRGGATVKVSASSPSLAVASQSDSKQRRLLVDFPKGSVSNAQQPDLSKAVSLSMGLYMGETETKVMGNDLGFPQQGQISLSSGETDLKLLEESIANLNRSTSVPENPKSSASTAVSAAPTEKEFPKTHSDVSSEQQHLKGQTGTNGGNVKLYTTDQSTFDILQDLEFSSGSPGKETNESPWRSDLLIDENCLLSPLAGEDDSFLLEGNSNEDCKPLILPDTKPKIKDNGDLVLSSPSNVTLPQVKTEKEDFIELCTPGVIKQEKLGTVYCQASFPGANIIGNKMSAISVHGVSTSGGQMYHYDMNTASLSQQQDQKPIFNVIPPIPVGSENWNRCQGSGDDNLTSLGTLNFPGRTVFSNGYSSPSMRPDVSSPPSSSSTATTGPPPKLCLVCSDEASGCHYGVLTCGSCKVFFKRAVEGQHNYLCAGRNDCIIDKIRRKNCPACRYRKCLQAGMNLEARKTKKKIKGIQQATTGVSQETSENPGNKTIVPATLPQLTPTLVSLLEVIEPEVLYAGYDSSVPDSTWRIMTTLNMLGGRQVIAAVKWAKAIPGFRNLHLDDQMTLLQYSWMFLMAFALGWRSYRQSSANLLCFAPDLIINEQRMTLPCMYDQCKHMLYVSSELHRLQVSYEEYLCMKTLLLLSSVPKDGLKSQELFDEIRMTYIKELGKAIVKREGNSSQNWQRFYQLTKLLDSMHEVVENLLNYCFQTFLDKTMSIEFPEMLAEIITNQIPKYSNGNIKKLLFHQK
In short: (§1)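 Human GR radioligand binding with soluble receptor from IM-9 cells and 1.5 nM [3H]-dexamethasone, with test ligand at 1 µM or 0.1 µM. Specific binding reported as % inhibition of control, in duplicate.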

[2] = molecular target: T1, Glucocorticoid receptor (Homo sapiens); assay: Displacement of [3H]-dexamethasone from human GR receptor at 0.1 uM relative to control; in short: as §1
[3] = molecular target: T1, Glucocorticoid receptor (Homo sapiens); assay: Displacement of [3H]-dexamethasone from GR receptor in human IM-9 cytosolic extracts at 100 nM preincubated for 6 hrs followed by washout and second incubation with [3H]-dexamethasone for 1 hr relative to control
In short: (§2)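 IM-9 cytosol (240 µg/assay) preincubated 6 h with ligand (100 nM, or 60 nM for cortisol). Unbound ligand was stripped with activated charcoal and centrifugation, then 3 nM [3H]-dexamethasone was added. Binding was read after 1, 2, 3, 4, 16 or 24 h of second incubation as % inhibition of control specific binding, in duplicate.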

[4] = molecular target: T1, Glucocorticoid receptor (Homo sapiens); assay: Displacement of [3H]-dexamethasone from GR receptor in human IM-9 cytosolic extracts at 100 nM preincubated for 6 hrs followed by washout and second incubation with [3H]-dexamethasone for 2 hrs relative to control; in short: as §2
[5] = molecular target: T1, Glucocorticoid receptor (Homo sapiens); assay: Displacement of [3H]-dexamethasone from GR receptor in human IM-9 cytosolic extracts at 100 nM preincubated for 6 hrs followed by washout and second incubation with [3H]-dexamethasone for 3 hrs relative to control; in short: as §2
[6] = molecular target: T1, Glucocorticoid receptor (Homo sapiens); assay: Displacement of [3H]-dexamethasone from GR receptor in human IM-9 cytosolic extracts at 100 nM preincubated for 6 hrs followed by washout and second incubation with [3H]-dexamethasone for 4 hrs relative to control; in short: as §2
[7] = molecular target: T1, Glucocorticoid receptor (Homo sapiens); assay: Displacement of [3H]-dexamethasone from GR receptor in human IM-9 cytosolic extracts at 100 nM preincubated for 6 hrs followed by washout and second incubation with [3H]-dexamethasone for 16 hrs relative to control; in short: as §2
[8] = molecular target: T1, Glucocorticoid receptor (Homo sapiens); assay: Displacement of [3H]-dexamethasone from GR receptor in human IM-9 cytosolic extracts at 100 nM preincubated for 6 hrs followed by [3H]-dexamethasone addition relative to control
[9] = molecular target: T1, Glucocorticoid receptor (Homo sapiens); assay: Displacement of [3H]-dexamethasone from GR receptor in human IM-9 cytosolic extracts using buffer solution without beta-mercaptoethanol at 100 nM preincubated for 6 hrs followed by washout and second incubation with [3H]-dexamethasone for 4 hrs relative to control
In short: (§3)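 Repeat of the wash-out protocol in buffers free of β-mercaptoethanol, with a second batch of dexamethasone mesylate. IM-9 cytosol (240 µg/assay) preincubated 6 h at 100 nM (cortisol 60 nM), charcoal-stripped and centrifuged, then given 3 nM [3H]-dexamethasone. Binding was read before wash-out or at 1–24 h as % inhibition of control, in duplicate.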

[10] = molecular target: T1, Glucocorticoid receptor (Homo sapiens); assay: Displacement of [3H]-dexamethasone from GR receptor in human IM-9 cytosolic extracts using buffer solution without beta-mercaptoethanol at 100 nM preincubated for 6 hrs followed by washout and second incubation with [3H]-dexamethasone for 16 hrs relative to control; in short: as §3
[11] = molecular target: T1, Glucocorticoid receptor (Homo sapiens); assay: Displacement of [3H]-dexamethasone from GR receptor in human IM-9 cytosolic extracts using buffer solution without beta-mercaptoethanol at 100 nM preincubated for 6 hrs followed by washout and second incubation with [3H]-dexamethasone for 24 hrs relative to control; in short: as §3
[12] = molecular target: T1, Glucocorticoid receptor (Homo sapiens); assay: Displacement of [3H]-dexamethasone from GR receptor in human IM-9 cytosolic extracts using buffer solution without beta-mercaptoethanol at 100 nM preincubated for 6 hrs followed by [3H]-dexamethasone addition relative to control; in short: as §3
[13] = molecular target: T1, Glucocorticoid receptor (Homo sapiens); assay: Displacement of [3H]-dexamethasone from GR receptor in human IM-9 cytosolic extracts at 100 nM preincubated for 6 hrs followed by washout and second incubation with [3H]-dexamethasone for 24 hrs relative to control; in short: as §2
[14] = molecular target: T1, Glucocorticoid receptor (Homo sapiens); assay: Displacement of [3H]-dexamethasone from GR receptor in human IM-9 cytosolic extracts using buffer solution without beta-mercaptoethanol at 100 nM preincubated for 6 hrs followed by washout and second incubation with [3H]-dexamethasone for 1 hr relative to control; in short: as §3
[15] = molecular target: T1, Glucocorticoid receptor (Homo sapiens); assay: Displacement of [3H]-dexamethasone from GR receptor in human IM-9 cytosolic extracts using buffer solution without beta-mercaptoethanol at 100 nM preincubated for 6 hrs followed by washout and second incubation with [3H]-dexamethasone for 2 hrs relative to control; in short: as §3
[16] = molecular target: T1, Glucocorticoid receptor (Homo sapiens); assay: Displacement of [3H]-dexamethasone from GR receptor in human IM-9 cytosolic extracts using buffer solution without beta-mercaptoethanol at 100 nM preincubated for 6 hrs followed by washout and second incubation with [3H]-dexamethasone for 3 hrs relative to control; in short: as §3
[17] = molecular target: T1, Glucocorticoid receptor (Homo sapiens); assay: Displacement of [3H]-dexamethasone from GR receptor in human IM-9 cytosolic extracts at 60 nM preincubated for 6 hrs followed by washout and second incubation with [3H]-dexamethasone for 1 hr relative to control; in short: as §2
[18] = molecular target: T1, Glucocorticoid receptor (Homo sapiens); assay: Displacement of [3H]-dexamethasone from GR receptor in human IM-9 cytosolic extracts at 60 nM preincubated for 6 hrs followed by washout and second incubation with [3H]-dexamethasone for 2 hrs relative to control; in short: as §2
[19] = molecular target: T1, Glucocorticoid receptor (Homo sapiens); assay: Displacement of [3H]-dexamethasone from GR receptor in human IM-9 cytosolic extracts at 60 nM preincubated for 6 hrs followed by washout and second incubation with [3H]-dexamethasone for 3 hrs relative to control; in short: as §2
[20] = molecular target: T1, Glucocorticoid receptor (Homo sapiens); assay: Displacement of [3H]-dexamethasone from GR receptor in human IM-9 cytosolic extracts at 60 nM preincubated for 6 hrs followed by washout and second incubation with [3H]-dexamethasone for 4 hrs relative to control; in short: as §2
[21] = molecular target: T1, Glucocorticoid receptor (Homo sapiens); assay: Displacement of [3H]-dexamethasone from GR receptor in human IM-9 cytosolic extracts at 60 nM preincubated for 6 hrs followed by washout and second incubation with [3H]-dexamethasone for 16 hrs relative to control; in short: as §2
[22] = molecular target: T1, Glucocorticoid receptor (Homo sapiens); assay: Displacement of [3H]-dexamethasone from GR receptor in human IM-9 cytosolic extracts at 60 nM preincubated for 6 hrs followed by washout and second incubation with [3H]-dexamethasone for 24 hrs relative to control; in short: as §2
[23] = molecular target: T1, Glucocorticoid receptor (Homo sapiens); assay: Displacement of [3H]-dexamethasone from GR receptor in human IM-9 cytosolic extracts at 60 nM preincubated for 6 hrs followed by [3H]-dexamethasone addition relative to control
[24] = molecular target: T1, Glucocorticoid receptor (Homo sapiens); assay: Displacement of [3H]-dexamethasone from GR receptor in human IM-9 cytosolic extracts using buffer solution without beta-mercaptoethanol at 60 nM preincubated for 6 hrs followed by washout and second incubation with [3H]-dexamethasone for 16 hrs relative to control; in short: as §3
[25] = molecular target: T1, Glucocorticoid receptor (Homo sapiens); assay: Displacement of [3H]-dexamethasone from GR receptor in human IM-9 cytosolic extracts using buffer solution without beta-mercaptoethanol at 60 nM preincubated for 6 hrs followed by washout and second incubation with [3H]-dexamethasone for 24 hrs relative to control; in short: as §3
[26] = molecular target: T1, Glucocorticoid receptor (Homo sapiens); assay: Displacement of [3H]-dexamethasone from GR receptor in human IM-9 cytosolic extracts using buffer solution without beta-mercaptoethanol at 60 nM preincubated for 6 hrs followed by [3H]-dexamethasone addition relative to control; in short: as §3

inhibition [1] [%] | inhibition [2] [%] | inhibition [3] [%] | inhibition [4] [%] | inhibition [5] [%] | inhibition [7] [%] | inhibition [8] [%] | inhibition [9] [%] | inhibition [10] [%] | inhibition [11] [%] | inhibition [12] [%] | inhibition [13] [%] | inhibition [14] [%] | inhibition [16] [%] | Compound | also measured
96 | 74 | 21 | 17 | 24 | 31 | 74 | -10 | -5 | -2 | 74 |  |  |  | C=CC(=O)Nc1ccc(Cl)c(C(=O)N(CC)CC(O)(CNC(=O)c2cnn(-c3ccc(F)cc3)c2N)C(F)(F)F)c1Cl (configuration not stated) | inhibition [6]: 6%
92 | 78 | -4 |  |  | 1 | 78 | 0 | 37 | 8 | 78 | 2 | -1 | -6 | CCN(CC(O)(CNC(=O)c1cnn(-c2ccc(F)cc2)c1N)C(F)(F)F)C(=O)c1c(Cl)ccc(NC(=O)CCl)c1Cl (configuration not stated) | inhibition [15]: -8%
 |  |  |  |  |  |  |  |  |  |  |  |  |  | C[C@]12CCC(=O)C=C1CC[C@@H]1[C@@H]2[C@@H](O)C[C@@]2(C)[C@H]1CC[C@]2(O)C(=O)CO | inhibition [17]: 3%; inhibition [18]: 6%; inhibition [19]: 4%; inhibition [20]: -1%; inhibition [21]: 5%; inhibition [22]: 12%; inhibition [23]: 69%; inhibition [24]: 16%; inhibition [25]: -8%; inhibition [26]: 69%
 |  | 7 | 3 | 7 | 13 | 93 | 3 | 46 | 13 | 93 | 23 | 3 | -2 | C[C@@H]1C[C@H]2[C@@H]3CCC4=CC(=O)C=C[C@]4(C)[C@@]3(F)[C@@H](O)C[C@]2(C)[C@@]1(O)C(=O)COS(C)(=O)=O | 
